APJ ag – agonists of human APJ apelin receptor | CHO-K1 APJ PathHunter beta-arrestin, luminescence; 0% DMSO wells, 100% apelin | activation, % at 20 µM | 0.11% of 330,000 active;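 active = activation more than six SD over the plate average, tested at 20 µM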;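 also: 0% = DMSO alone and 100% = apelin-13 at 10 nM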
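Assay system: engineered CHO-K1 APJ arrestin reporter cells; Amount: 1000 CHO-K1 reporter cells seeded per well; Dosing: one dose, 20 µM compound, 1% DMSO; Times: compound stimulation 90 min at 25 °C, detection 60 min; Measured by: luminescent beta-gal fragment complementation, chemiluminescent substrate; Read-out: APJ–arrestin association signal; Controls: DMSO vs Apelin-13 10 nM.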
CXCR6 block – CXCR6 (human) receptor inhibition | O00574 | CHO-K1 PathHunter CXCR6 beta-arrestin, luminescence | inhibition, % at 20 µM | 0.36% of 360,000 active; in the data active = inhibition above about 34%, passing the limit was not always enough;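 also: antagonist mode with CXCL16 agonist at 10 nM final; 0% = 10 nM CXCL16 with DMSO and 100% = unstimulated wells without agonist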
Target sequence (O00574 whole entry, looked up): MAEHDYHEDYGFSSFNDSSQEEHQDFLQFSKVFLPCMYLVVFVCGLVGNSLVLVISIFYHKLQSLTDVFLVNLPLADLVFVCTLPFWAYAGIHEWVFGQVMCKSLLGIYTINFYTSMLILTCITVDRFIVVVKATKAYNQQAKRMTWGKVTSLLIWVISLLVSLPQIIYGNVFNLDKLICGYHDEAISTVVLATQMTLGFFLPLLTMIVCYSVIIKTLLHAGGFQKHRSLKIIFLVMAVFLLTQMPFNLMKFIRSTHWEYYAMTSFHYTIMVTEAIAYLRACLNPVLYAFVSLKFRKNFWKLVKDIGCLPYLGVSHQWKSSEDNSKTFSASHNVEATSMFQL
CCR6 antag – CCR6 (human) receptor antagonism. CHO-K1 CCR6 PathHunter beta-arrestin, luminescence, CCL20-stimulated. 0.49% of 340,000 active. P51684. inhibition, % at 20 µM;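 active = compounds whose inhibition of the agonist-driven luminescence signal at 20 µM reaches about 50%, limit read from the data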;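 also: cells stimulated with CCL20 at 14 nM final; plate controls were DMSO with CCL20 for no effect and DMSO without agonist for full effect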
APJ antag – blocks the human apelin receptor APJ; P35414; AID 2521; CHO-K1 APJ beta-arrestin complementation, luminescence; 0.32% of 330,000 active; inhibition, % at 20 µM;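 active = inhibition above about 40% at 20 µM, limit read from the data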;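 also: cells challenged with 10 nM apelin-13 agonist together with compound; plate controls were apelin-13 plus DMSO wells for no effect and DMSO wells lacking apelin-13 for full effect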
EBI2 block – EBI2 (human) antagonism. P32249. EBI2 beta-arrestin recruitment, luminescence, 7a,25-OHC stimulated. inhibition, % at 5 µM. 0.81% of 360,000 active; in the data active = inhibition above about 38%;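 also: enzyme fragment complementation signal reports receptor beta-arrestin coupling in cells; 0% = agonist plus DMSO wells and 100% = wells without agonist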
m5-HT2A agonist – activates the mouse 5-HT2A serotonin receptor; 0.66% of 360,000 active; CHO-K1 mHTR2A beta-arrestin complementation, luminescence; percent of 30 µM serotonin response; activation, % at 7.6 µM; AID 624169;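 active = activation above a run cutoff, the mean activation of all tested compounds plus 3 SD, cut at about 14% in these data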;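 also: 0% = plate median of compound wells and 100% = 30 µM serotonin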
Numbers without * were called inactive; / = no result shown. A selection: hits, their analogues and other compounds. The true share with any hit is near 2.1%.

SMILES	APJ ag	CXCR6 block	CCR6 antag	APJ antag	EBI2 block	m5-HT2A agonist
O=C(O)c1ccc2c(c1)CC(c1ccccc1)OC2=O (stereo unspecified)	-1	8	5	2	8	0
O=[N+]([O-])c1ccc(Sc2cccc[n+]2[O-])c2nonc12	/	110*	115*	/	58*	-13
Clc1cccc(CN2CCC(Cc3ccccc3)CC2)c1	-5	-10	-1	-4	-1	-4
CC(C)(C)C1=CC(=Nc2ccccc2N)C=C(C(C)(C)C)C1=O	0	29	67*	-21	10	4
c1ccc(CC2CCN(Cc3ccccn3)CC2)cc1	-4	-8	7	-1	-6	-7
CC1(C(=O)NCC2CCOCC2)Cc2c(-c3cccc(C(F)(F)F)c3)ccnc2O1 (stereo unspecified)	/	-3	/	/	1	-3
O=C(CSCC(=O)OCC(=O)c1ccc(Br)cc1)Nc1ccc(Br)cc1	0	1	-15	-12	-4	1
COc1ccccc1/C=C/c1ccc2cccc(O)c2n1	-8	34	63*	39	9	-9
CCN1/C(=C/C(C)=C/c2sc3ccccc3[n+]2CC)Sc2ccccc21	0	57*	62*	56*	30	-4
COc1cc(-c2nc(-c3ccc(NC(=O)c4ccc(Br)o4)cc3)no2)cc(OC)c1OC	2	-1	-9	-20	-14	3
COC(=O)c1ccc2nc(Nc3nc4ccc(F)cc4s3)sc2c1	/	-10	-16	/	-7	0
CN(C)S(=O)(=O)c1cccc(C(=O)Nc2ccc3c(c2)CCC3)c1	0	0	-2	17	6	6
O=[N+]([O-])c1c(NCCCO)cc(SCc2ccco2)c2nonc12	1	28	63*	10	1	-5
O=[N+]([O-])c1ccc(Nc2ccccc2)c2nonc12	-8	32	51*	52*	13	-4
O=C(c1ccccc1)c1c[nH]c(C(=O)C(Cl)(Cl)Cl)c1	-3	1	15	-10	1	0
N#C/C(=C(/O)CCl)c1nc2ccccc2[nH]1	-7	28	16	53*	-7	-4
O=C(C[n+]1cc(-c2ccc(F)cc2)n2c1CCC2)N1c2ccccc2Sc2ccccc21	-2	-1	-1	2	7	1
CC1CCN(S(=O)(=O)N2CCCC(C(=O)NCc3ccccc3Cl)C2)CC1 (stereo unspecified)	1	-7	12	9	-3	-2
CN(C)S(=O)(=O)c1ccc(C(=O)Nc2ccc3c(c2)CCC3)cc1	-1	9	7	8	56*	0
O=C1N=c2ccccc2=C1c1sc(Nc2ccc(O)cc2)nc1O	/	50*	57*	/	4	-6
Cc1ccc(NC(=O)c2cc([N+](=O)[O-])ccc2NCc2cccnc2)cc1Cl	-3	4	5	23	35	0
O=C(N=Nc1c(O)[nH]c2ccc([N+](=O)[O-])cc12)c1ccccc1Cl	-9	16	29	25	4	-3
Cc1cc(NS(=O)(=O)c2ccc(NC(=O)CCCOc3ccc(Cl)cc3)cc2)no1	3	2	11	11	-2	4
CCN1/C(=C/c2ccc3ccccc3[n+]2CCCS(=O)(=O)[O-])C=Cc2cc(C)ccc21	/	13	34	/	-6	-5
CSc1ccccc1NC(=O)Cn1nc([N+](=O)[O-])c(Cl)c1C	-1	1	-5	26	-7	-1
SMILES	APJ ag	CXCR6 block	CCR6 antag	APJ antag	EBI2 block	m5-HT2A agonist
Cc1cc(C)c2c(=O)n(CC(=O)NCCCN3CCN(c4ccccc4F)CC3)sc2n1	4	/	100*	-12	/	/
CCCCCCCCCCCCCCC[C@@H](O)[C@@H](N)CO	/	15	68*	/	12	-1
CCOC(=O)c1nnn(-c2nonc2N)c1CN1CCCCCC1	-3	3	104*	-7	-7	1
CN1CCN(C(c2ccc(Cl)cc2)c2cc(Cl)c3cccnc3c2O)CC1 (stereo unspecified)	-5	11	63*	1	14	-31
Cc1ccc(C(=C2C3C=CC2C2C(=O)NC(=O)C32)c2ccc(C)cc2)cc1 (stereo unspecified)	-2	-5	54*	7	9	-5
COc1ccc(C(=O)NC(C(=O)NCc2ccccn2)C(C)C)cc1 (stereo unspecified)	-3	4	13	-7	-5	0
CN(C)/C=C/C(=O)/C=C/c1ccc(Cl)cc1	-2	6	11	-3	9	-1
Cc1ccnc(N2C(=O)c3cccc4c([N+](=O)[O-])ccc(c34)C2=O)c1	-1	42*	50	-12	28	6
CC(=O)N1CCN(C(=O)COc2ccc(Br)cc2)CC1	-2	-3	-14	11	43	11
CCN(Cc1nc2cc(OC)c(OC)cc2c(=O)[nH]1)C(=O)c1ccc(S(=O)(=O)N(C)C)cc1	7	-14	4	6	-10	-4
O=C(Nc1ccc(CN2CCOCC2)cc1)c1cccc(-c2cc3ccccc3oc2=O)c1	1	7	-8	6	7	-7
CCOC(=O)C1CCN(C(=O)C(C)Sc2ccc(Cl)cc2)CC1 (stereo unspecified)	0	0	20	-4	0	2
O=C(C[n+]1cccc(C(=O)N/N=C/c2ccc(Br)cc2)c1)c1ccccc1	2	6	6	2	-5	-5
C#CCOCCOCCOCCNc1nc(N2CCN(C(=O)CCCCCCCCCCNC(=O)[C@H]([C@@H](C)CC)n3cc(CCCCN=C(N)N)nn3)CC2)nc(N2CCN(C(=O)CCCCCCCCCCNC(=O)[C@H](CCCN=C(N)N)n3cc(C[C@@H](C)CC)nn3)CC2)n1	73*	/	/	35	/	/
COc1ccc(S(=O)(=O)NC(=O)C2(C)CCN2C(=O)c2ccc(C(F)(F)F)nc2C)cc1 (stereo unspecified)	/	1	/	/	6	3
COc1ccccc1OC(C)C(=O)N1CCN(Cc2ccc3c(c2)OCO3)CC1 (stereo unspecified)	-4	5	1	9	-3	0
O=C(c1ccc(C(F)(F)F)cc1)N1CCN(S(=O)(=O)c2ccc3c(c2)OCCCO3)CC1	-1	-6	12	-3	51*	8
N#CC1=C(SCC(=O)Nc2cccc3cccnc23)NC(=O)C(C#N)C12CCCCC2 (stereo unspecified)	-1	-16	-6	-17	-6	16*
CSc1ccccc1NC(=O)COc1nsnc1N1CCOCC1	-1	2	15	-27	1	7
